For series [1], the target named is T1, Lysosomal acid glucosylceramidase (Homo sapiens, UniProt P04062).
T1 sequence (P04062 whole entry): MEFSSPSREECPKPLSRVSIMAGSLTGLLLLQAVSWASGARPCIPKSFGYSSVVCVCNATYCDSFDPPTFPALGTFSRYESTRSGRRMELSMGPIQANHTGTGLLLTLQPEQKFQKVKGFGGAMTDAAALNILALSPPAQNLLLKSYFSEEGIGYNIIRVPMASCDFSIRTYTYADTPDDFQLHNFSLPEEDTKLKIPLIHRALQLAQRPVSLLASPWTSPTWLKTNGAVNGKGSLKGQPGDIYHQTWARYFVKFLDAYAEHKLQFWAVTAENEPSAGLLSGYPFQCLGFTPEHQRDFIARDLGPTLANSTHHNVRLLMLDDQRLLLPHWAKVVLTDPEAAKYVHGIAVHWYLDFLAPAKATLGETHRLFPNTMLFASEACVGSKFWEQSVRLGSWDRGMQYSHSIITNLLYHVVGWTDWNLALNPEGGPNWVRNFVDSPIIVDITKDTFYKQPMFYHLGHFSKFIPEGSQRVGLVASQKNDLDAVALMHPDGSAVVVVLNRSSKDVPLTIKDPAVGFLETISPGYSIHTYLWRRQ
As to the kind of experiment: Inhibition of human placental beta-glucocerebrosidase.

For series [2], the system named is T2, Lysosomal acid glucosylceramidase (Homo sapiens), P04062 [N409S].
T2 sequence (whole entry): T1 sequence (P04062 whole entry) with N409S
As to the kind of experiment: Activation of beta-glucocerebrosidase N370S mutant in Goucher lymphoblasts at 50 uM after 3 days relative to control.

Series [3] deals with HL-60. As to the kind of experiment: Cytotoxicity against human HL60 cells assessed as dead cells at 100 uM after 3 days by propidium iodide staining based flow cytometry. The format is cell-based. Particulars: hl-60, 72 h. In short, it runs like this: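 HL60 cells exposed to compound at 100 µM for 3 days; cytotoxicity reported as percentage of dead cells.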
Background: In flow cytometry, cells or beads pass a laser one at a time.

The results in this text go back to ChEMBL document CHEMBL1138500 (J Med Chem, 2009).

Each structure is given as a SMILES string. Changes are numbered by the printed parent chain. pIC50: −log10 of the molar value.

The pIC50 is the negative decadic logarithm of the IC50, by convention in mol/L. In series [1], `O=C1[C@@H](O)[C@H](O)[C@@H](O)CN1CCCCCCO` gave a pIC50 of under 3.30. This molecule also returned a fold change (FC) in series [2] of 1.8. Besides, in series [3], the Activity was 3.44%.

Molecule `CCCCN1C[C@@H](O)[C@@H](O)[C@H](O)C1=O` showed a negative logarithm of the IC50 (pIC50) in series [1] of under 3.30. Besides, the Activity in series [3] came to 2.78%.

Turning to `CC(=O)NC1CN(CCCCCCO)C(=O)C(O)[C@@H]1O` (single isomer, unassigned), the negative-log IC50 (pIC50) in series [1] is under 3.30. In series [2], this molecule gave a fold change (FC) of 1.3. Moreover, the Activity in series [3] is on record as 2.9%.

As to `CCCCCCCCCCN1C[C@H](O)[C@@H](O)[C@H](O)C1=O`, the pIC50 in series [1] was 3.53. Besides, in series [2], the fold change (FC) was determined as 2. Besides, in series [3], the Activity came to 11.2%.

Consider `CCCCN1C[C@H](O)[C@@H](O)[C@H](O)[C@H]1CO`, for which the Activity in series [3] is 2.69%.

Consider `O=C1[C@@H](O)[C@H](O)[C@H](O)CN1CCO`, for which the pIC50 in series [1] is under 3.30. In addition, the Activity in series [3] is listed as 2.95%.

In series [1], `O=C1[C@@H](O)[C@H](O)[C@H](O)CN1CCCCCCO` showed a negative logarithm of the IC50 (pIC50) of under 3.30. In series [2], this molecule came in with a fold change (FC) of 4.1. The Activity in series [3] is 3.75%.

Consider `CCCOCCCCCCN1C[C@@H](O)[C@@H](O)[C@H](O)C1=O`, for which, in series [1], the pIC50 is 3.90. Moreover, the fold change (FC) in series [2] worked out at 3.6. In addition, in series [3], the Activity was 4.33%.

As for `O=C1[C@H](O)[C@H](O)CN1CCCCCCO`, the negative logarithm of the IC50 (pIC50) in series [1] is under 3.30. Also, the fold change (FC) in series [2] is 1.8. The Activity in series [3] is listed as 3.57%.

Turning to `CCCOCCN1C[C@@H](O)[C@@H](O)[C@H](O)C1=O`, the negative-log IC50 (pIC50) in series [1] is under 3.30. Also, the fold change (FC) in series [2] was 3.8. The Activity in series [3] was 2.39%.

In turn, `CCCCCCCCCN1C[C@@H](O)[C@@H](O)[C@H](O)C1=O` showed a pIC50 in series [1] of 3.99. In series [2], the fold change (FC) is 2. Further, the Activity in series [3] is given as 4.71%.

In turn, `CCCCCCCCCCN1C[C@@H](O)[C@@H](O)C1=O` had a pIC50 in series [1] of 3.55. In series [2], this molecule registered a fold change (FC) of 1.5. In series [3], the Activity was found to be 6.69%.

Consider `CCCCCCCCCCN1C[C@@H](O)[C@@H](O)[C@H](O)C1=O`, for which the pIC50 in series [1] was 4.34. In series [2], this molecule returned a fold change (FC) of 2.1. Moreover, the Activity in series [3] was 5.19%.

The molecule `O=C1[C@@H](O)[C@H](O)[C@H](O)CN1Cc1ccccc1` gave a negative logarithm of the IC50 (pIC50) in series [1] of under 3.30. Further, the fold change (FC) in series [2] stood at 3.4. For the same molecule, the Activity in series [3] came out at 3.46%.

Consider `CCCN(CCC)CCN1C[C@@H](O)[C@@H](O)[C@H](O)C1=O`, for which, in series [1], the pIC50 was 3.60. Besides, the fold change (FC) in series [2] amounted to 3.9. For the same molecule, the Activity in series [3] was found to be 3.45%.

For the molecule `CCCCCCCCN1C[C@@H](O)[C@@H](O)[C@H](O)C1=O`, the pIC50 in series [1] is 3.76. Further, in series [2], the fold change (FC) stood at 6.2. Besides, the Activity in series [3] stood at 3.51%.

`O=C1[C@H](O)[C@H](O)[C@H](O)CN1CCCCCCO`: the pIC50 in series [1] was under 3.30. For the same molecule, the fold change (FC) in series [2] worked out at 2.5. Besides, the Activity in series [3] is on record as 3.23%.

As for `CCCCCCCCCCN1CC(NC(C)=O)[C@@H](O)C(O)C1=O` (single isomer, unassigned), the pIC50 in series [1] is under 3.30. The Activity in series [3] was found to be 7.58%.

In series [1], `CCCCCCCCN1C[C@@H](O)C(O)[C@H](O)C1` had a negative-log IC50 (pIC50) of under 3.30. Besides, in series [3], the Activity is listed as 3.55%.

Turning to `O=C1NC[C@@H](O)[C@@H](O)[C@@H]1O`, in series [1], the pIC50 is under 3.30. Further, the Activity in series [3] is on record as 2.77%.

With `CCCCCCCCCCN1C[C@@H](O)[C@@H](O)[C@@H](O)C1=O`, the pIC50 in series [1] was 3.33. Besides, the fold change (FC) in series [2] stood at 2.9. For the same molecule, in series [3], the Activity is listed as 10.22%.
